Reference: ChEMBL document CHEMBL4425104, “Structure-Based Design of Potent Nicotinamide Phosphoribosyltransferase Inhibitors with Promising in Vitro and in Vivo Antitumor Activities” (J Med Chem, 2016)

Experiments:
[1] = biological target: Nicotinamide phosphoribosyltransferase (Homo sapiens, UniProt P43490); test: Inhibition of recombinant NAMPT (unknown origin) using nicotinamide as substrate measured every 5 mins for 30 mins in presence of recombinant NMNAT1
NCI-H1975 = test: Cytotoxicity against human NCI-H1975 cells assessed as cell growth inhibition after 72 hrs by CCK-8 assay; type: functional; details: NCI-H1975, 72 h
Summary of the method: (§1)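 HeLa, MCF7, H1975, U937 and MDA-MB-231 kept in RPMI or DMEM with 10% FBS and 1% pen/strep at 37 °C, 5% CO2. Seeded at 400-800 cells/well in 384-well format, exposed to a concentration series or solvent control for 72 h. CCK-8 added, absorbance read at 450 nm, IC50 fitted from dose-response curves.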

HeLa = test: Cytotoxicity against human HeLa cells assessed as cell growth inhibition after 72 hrs by CCK-8 assay; type: functional; summary of the method: as §1
U-937 = test: Cytotoxicity against human U937 cells assessed as cell growth inhibition after 72 hrs by CCK-8 assay; type: functional; details: U-937, 72 h; summary of the method: as §1
MDA-MB-231 = test: Cytotoxicity against human MDA-MB-231 cells assessed as cell growth inhibition after 72 hrs by CCK-8 assay; type: functional; details: MDA-MB-231, 72 h; summary of the method: as §1
MCF7 = test: Cytotoxicity against human MCF7 cells assessed as cell growth inhibition after 72 hrs by CCK-8 assay; type: functional; details: MCF7, 72 h; summary of the method: as §1

Sequence of Nicotinamide phosphoribosyltransferase (P43490 whole entry): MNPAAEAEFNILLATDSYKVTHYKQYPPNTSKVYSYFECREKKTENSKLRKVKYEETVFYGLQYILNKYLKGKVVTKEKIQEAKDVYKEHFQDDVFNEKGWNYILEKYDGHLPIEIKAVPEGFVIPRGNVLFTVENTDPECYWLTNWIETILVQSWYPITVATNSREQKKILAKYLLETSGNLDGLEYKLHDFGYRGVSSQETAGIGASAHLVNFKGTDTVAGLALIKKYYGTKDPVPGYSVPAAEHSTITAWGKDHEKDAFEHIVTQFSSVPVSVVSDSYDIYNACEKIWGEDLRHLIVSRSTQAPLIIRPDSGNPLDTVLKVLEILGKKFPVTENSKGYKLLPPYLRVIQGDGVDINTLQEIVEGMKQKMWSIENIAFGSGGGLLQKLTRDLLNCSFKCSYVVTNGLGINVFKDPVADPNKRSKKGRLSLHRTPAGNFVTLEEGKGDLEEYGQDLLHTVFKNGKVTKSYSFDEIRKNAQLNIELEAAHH

With `CCN(CCc1c[nH]c2ccccc12)Cc1ccc(CCCNC(=O)/C=C/c2cccnc2)cc1` the IC50 [1] was 873 nM, the GI50 (NCI-H1975) was 314 nM and the GI50 (HeLa) was 200 nM. It also gave a GI50 (U-937) of 48.3 nM, a GI50 (MDA-MB-231) of 76.4 nM and a GI50 (MCF7) of 41 nM.

In the case of `CC(C)N(Cc1ccccc1)Cc1ccc(CCCCCNC(=O)/C=C/c2cccnc2)cc1`, the IC50 [1] is reported as 82.5 nM, the GI50 (NCI-H1975) is reported as 49 nM and the GI50 (HeLa) is reported as 40.1 nM. For the same compound, the GI50 (U-937) was 11.1 nM, the GI50 (MDA-MB-231) was 12.6 nM and the GI50 (MCF7) was 6.37 nM.

Work on `CC(C)N(CCc1c[nH]c2ccccc12)Cc1ccc(CCCCCCCNC(=O)/C=C/c2cccnc2)cc1` yielded an IC50 [1] of 52.7 nM, a GI50 (NCI-H1975) of 4.2 nM and a GI50 (HeLa) of 2.64 nM. For the same compound, the GI50 (U-937) was 0.75 nM, the GI50 (MDA-MB-231) was 0.84 nM and the GI50 (MCF7) was 0.74 nM.

In the case of `CC(C)N(CCc1ccc(C(F)(F)F)cc1)Cc1ccc(CCCCCNC(=O)/C=C/c2cccnc2)cc1`, the IC50 [1] is reported as 362 nM, the GI50 (NCI-H1975) is reported as 9.54 nM and the GI50 (HeLa) is reported as 8.98 nM. For the same compound, the GI50 (U-937) was 1.57 nM, the GI50 (MDA-MB-231) was 2.4 nM and the GI50 (MCF7) was 1.6 nM.

For `Cc1ccc(CCN(Cc2ccc(CCCCCNC(=O)/C=C/c3cccnc3)cc2)C(C)C)cc1`, the IC50 [1] was 99.6 nM, the GI50 (NCI-H1975) was 39.2 nM and the GI50 (HeLa) was 26.6 nM. The GI50 (U-937) was 8.73 nM, the GI50 (MDA-MB-231) was 7.19 nM and the GI50 (MCF7) was 5.53 nM.

In the case of `CC(C)N(CCc1c[nH]c2ccccc12)Cc1ccc(CCCCCNC(=O)/C=C/c2cccnc2)cc1`, the IC50 [1] is reported as 66.9 nM, the GI50 (NCI-H1975) is reported as 4.2 nM and the GI50 (HeLa) is reported as 3.23 nM. The GI50 (U-937) was 0.61 nM, the GI50 (MDA-MB-231) was 0.89 nM and the GI50 (MCF7) was 0.63 nM.

`O=C(/C=C/c1cccnc1)NCCCc1ccc(CN(CCc2c[nH]c3ccccc23)Cc2ccccc2)cc1` showed an IC50 [1] of 1000 nM, a GI50 (NCI-H1975) of 514 nM and a GI50 (HeLa) of 379 nM. For the same compound, the GI50 (U-937) was 85.2 nM, the GI50 (MDA-MB-231) was 269 nM and the GI50 (MCF7) was 101 nM.

`CC(C)N(CCc1c[nH]c2ccccc12)Cc1ccc(CCCNC(=O)/C=C/c2cccnc2)cc1` gave an IC50 [1] of 702 nM, a GI50 (NCI-H1975) of 79.7 nM and a GI50 (HeLa) of 90.7 nM. The GI50 (U-937) was 24.2 nM, the GI50 (MDA-MB-231) was 30.5 nM and the GI50 (MCF7) was 22.4 nM.

With `CN(CCc1c[nH]c2ccccc12)Cc1ccc(CCCNC(=O)/C=C/c2cccnc2)cc1` the IC50 [1] was 780 nM, the GI50 (NCI-H1975) was 224 nM and the GI50 (HeLa) was 250 nM. It also gave a GI50 (U-937) of 69.1 nM, a GI50 (MDA-MB-231) of 84.7 nM and a GI50 (MCF7) of 75.4 nM.

With `CC(C)N(CCc1ccccc1)Cc1ccc(CCCCCNC(=O)/C=C/c2cccnc2)cc1` the IC50 [1] was 285 nM, the GI50 (NCI-H1975) was 61.3 nM and the GI50 (HeLa) was 19.6 nM. It also gave a GI50 (U-937) of 6.21 nM, a GI50 (MDA-MB-231) of 10.1 nM and a GI50 (MCF7) of 7.18 nM.

`CC(C)N(CCc1cccc(C(F)(F)F)c1)Cc1ccc(CCCCCNC(=O)/C=C/c2cccnc2)cc1` showed an IC50 [1] of 381 nM, a GI50 (NCI-H1975) of 26.2 nM and a GI50 (HeLa) of 15.2 nM. It also gave a GI50 (U-937) of 5.1 nM, a GI50 (MDA-MB-231) of 6.92 nM and a GI50 (MCF7) of 2.41 nM.
